The values that follow come from ChEMBL document CHEMBL1141125, “Heteroaryl-substituted naphthalenes and structurally modified derivatives: selective inhibitors of CYP11B2 for the treatment of congestive heart failure and myocardial fibrosis” (J Med Chem, 2005).

The target of data set [1] is T1, Cytochrome P450 11B2, mitochondrial (Homo sapiens, UniProt P19099).
T1 sequence (P19099 whole entry): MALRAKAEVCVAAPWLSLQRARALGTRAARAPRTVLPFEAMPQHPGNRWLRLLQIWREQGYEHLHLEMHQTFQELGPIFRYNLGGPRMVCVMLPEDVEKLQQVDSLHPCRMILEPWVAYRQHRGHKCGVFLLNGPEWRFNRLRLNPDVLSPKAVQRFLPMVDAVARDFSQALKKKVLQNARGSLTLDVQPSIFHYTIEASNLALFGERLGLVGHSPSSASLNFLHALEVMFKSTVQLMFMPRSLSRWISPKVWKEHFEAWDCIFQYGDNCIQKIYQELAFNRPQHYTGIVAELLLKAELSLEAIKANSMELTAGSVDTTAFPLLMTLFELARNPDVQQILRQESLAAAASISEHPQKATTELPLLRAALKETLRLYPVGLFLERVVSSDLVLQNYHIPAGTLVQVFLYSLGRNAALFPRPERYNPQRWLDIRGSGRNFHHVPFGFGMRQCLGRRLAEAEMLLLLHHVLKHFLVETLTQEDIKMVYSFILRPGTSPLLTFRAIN
Kind of data set: Percent inhibition against human cytochrome P450 11B2 expressed in fission yeast, incubated with [14C]deoxycorticosterone. More on the design: concentration or dose not given beside the values.

Data set [2] deals with T1, Cytochrome P450 11B2, mitochondrial. Kind of data set: Inhibitory concentration against human cytochrome P450 11B2 expressing in V79 MZh cells using [14C]deoxycorticosterone as substrate measured by screening assay. It counts as cell-based.
The species named for a further data set is Homo sapiens. Kind of data set: Ratio between inhibitory concentration of cytochrome P450 11B1 to cytochrome P450 11B2. The procedure, abridged: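 Confluent V79 MZh hamster lung fibroblasts expressing human CYP11B1 or CYP11B2, in DMEM. Preincubated 60 min at 37 °C with inhibitor at three or more concentrations. [4-14C]11-deoxycorticosterone substrate, 100 nM. Incubation 120 min for CYP11B1 and 40 min for CYP11B2; controls without inhibitor. Ethyl acetate extraction, then HPTLC with phosphoimager quantification, giving IC50.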

The target of data set [3] is T2, Cytochrome P450 11B1, mitochondrial (Homo sapiens, UniProt P15538).
T2 sequence (P15538 whole entry): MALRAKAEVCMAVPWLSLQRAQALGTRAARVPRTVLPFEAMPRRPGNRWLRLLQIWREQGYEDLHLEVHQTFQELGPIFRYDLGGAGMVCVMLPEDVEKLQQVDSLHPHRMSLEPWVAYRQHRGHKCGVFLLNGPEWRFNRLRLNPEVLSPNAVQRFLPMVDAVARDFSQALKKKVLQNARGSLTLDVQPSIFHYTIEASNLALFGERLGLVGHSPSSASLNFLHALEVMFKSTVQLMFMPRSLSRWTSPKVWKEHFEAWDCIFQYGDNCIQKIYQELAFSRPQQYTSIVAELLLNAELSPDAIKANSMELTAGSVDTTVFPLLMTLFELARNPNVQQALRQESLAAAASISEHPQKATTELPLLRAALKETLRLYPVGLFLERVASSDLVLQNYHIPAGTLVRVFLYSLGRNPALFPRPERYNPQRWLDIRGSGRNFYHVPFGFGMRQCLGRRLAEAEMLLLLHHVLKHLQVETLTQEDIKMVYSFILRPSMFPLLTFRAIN
Kind of data set: Inhibitory concentration against human cytochrome P450 11B1 expressed in V79 MZh hamster lung fibroblasts, incubated with [14C]deoxycorticosterone.

Data set [4] concerns the target T1, Cytochrome P450 11B2, mitochondrial. Kind of data set: Inhibitory concentration against human cytochrome P450 11B2 expressed in V79 MZh hamster lung fibroblasts, incubated with [14C]deoxycorticosterone.
The target in another data set is Cytochrome P450 3A4 (Homo sapiens, UniProt P08684). Kind of data set: Inhibition percent against human hepatic cytochrome P450 3A4 enzyme at 50 uM concentration; no inhibition. It counts as ADME.
The next data set has as its target Cytochrome P450 2D6 (Homo sapiens, UniProt P10635). Kind of data set: Inhibition percent against human hepatic cytochrome P450 2D6 enzyme at 20 nM concentration; no inhibition.
In a further data set the target is T3, CYP11B1 (Homo sapiens, UniProt P15538).
T3 sequence (P15538 whole entry): T2 sequence (P15538 whole entry)
Kind of data set: Inhibitory concentration against human cytochrome P450 11B1 expressed in V79 MZh hamster lung fibroblasts, incubated with [14C]deoxycorticosterone. As to conditions: human, V79 MZh hamster lung fibroblasts expressing human CYP11B1, probe [14C]deoxycorticosterone; call rule not given here.

In data set [5] the target is T4, Steroid 17-alpha-hydroxylase/17,20 lyase (Homo sapiens, UniProt P05093).
T4 sequence (P05093 whole entry): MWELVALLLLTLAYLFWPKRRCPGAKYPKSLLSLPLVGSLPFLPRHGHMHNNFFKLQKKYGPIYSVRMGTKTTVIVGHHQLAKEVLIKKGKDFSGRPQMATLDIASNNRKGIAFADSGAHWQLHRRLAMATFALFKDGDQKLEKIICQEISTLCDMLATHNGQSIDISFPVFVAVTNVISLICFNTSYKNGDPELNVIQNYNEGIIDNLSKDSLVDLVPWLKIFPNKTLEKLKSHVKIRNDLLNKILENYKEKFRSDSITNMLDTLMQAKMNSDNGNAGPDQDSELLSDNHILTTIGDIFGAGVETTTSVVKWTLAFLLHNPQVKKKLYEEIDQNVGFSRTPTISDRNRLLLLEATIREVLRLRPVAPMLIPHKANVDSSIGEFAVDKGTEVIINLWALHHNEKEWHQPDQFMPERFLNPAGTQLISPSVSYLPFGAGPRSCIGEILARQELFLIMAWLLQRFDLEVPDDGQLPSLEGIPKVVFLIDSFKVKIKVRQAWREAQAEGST
Kind of data set: Percent inhibition against recombinant human cytochrome P450 17A1 using progesterone. Set-up: concentration or dose not given beside the values.

For a further data set, the target named is T5, Aromatase (Homo sapiens, UniProt P11511).
T5 sequence (P11511 whole entry): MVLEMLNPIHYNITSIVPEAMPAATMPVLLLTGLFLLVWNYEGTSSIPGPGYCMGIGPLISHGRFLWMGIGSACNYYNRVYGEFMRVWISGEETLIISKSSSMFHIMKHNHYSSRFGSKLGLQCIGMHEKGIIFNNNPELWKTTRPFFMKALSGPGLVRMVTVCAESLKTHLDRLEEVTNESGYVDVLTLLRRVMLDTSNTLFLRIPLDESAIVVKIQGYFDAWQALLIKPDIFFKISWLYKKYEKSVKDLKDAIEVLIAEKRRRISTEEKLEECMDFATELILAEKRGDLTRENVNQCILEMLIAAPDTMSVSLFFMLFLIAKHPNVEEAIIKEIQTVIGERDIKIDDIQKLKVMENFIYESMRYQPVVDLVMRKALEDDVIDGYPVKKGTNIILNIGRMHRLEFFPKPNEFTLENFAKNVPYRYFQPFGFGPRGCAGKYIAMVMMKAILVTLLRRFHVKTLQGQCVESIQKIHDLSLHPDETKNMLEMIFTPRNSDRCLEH

A short description of data set [6]: Solubility calculated with ACD/I-lab at pH 7.4. As to conditions: read-out: S.

The Inhibition is the drop in the measured response relative to a control, in per cent. As usually defined, the IC50 is the midpoint of a concentration-inhibition curve.

≈ marks a conversion by molar mass, not a printed value. Bounds are passed on as bounds.

Sequence of Cytochrome P450 2D6 (P10635 whole entry): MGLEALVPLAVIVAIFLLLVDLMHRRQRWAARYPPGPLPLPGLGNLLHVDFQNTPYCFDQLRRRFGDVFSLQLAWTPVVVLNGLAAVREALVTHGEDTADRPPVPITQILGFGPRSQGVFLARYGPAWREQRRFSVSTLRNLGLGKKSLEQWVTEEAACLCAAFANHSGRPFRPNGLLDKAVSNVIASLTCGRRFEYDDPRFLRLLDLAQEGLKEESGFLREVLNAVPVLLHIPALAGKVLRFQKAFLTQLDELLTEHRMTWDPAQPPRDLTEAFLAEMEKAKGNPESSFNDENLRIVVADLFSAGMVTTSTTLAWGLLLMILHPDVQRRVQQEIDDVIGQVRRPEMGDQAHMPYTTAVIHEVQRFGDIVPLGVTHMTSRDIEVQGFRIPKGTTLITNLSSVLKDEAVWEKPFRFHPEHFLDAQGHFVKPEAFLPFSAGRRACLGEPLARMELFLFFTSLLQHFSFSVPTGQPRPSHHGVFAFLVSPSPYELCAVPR
Sequence of Cytochrome P450 3A4 (P08684 whole entry): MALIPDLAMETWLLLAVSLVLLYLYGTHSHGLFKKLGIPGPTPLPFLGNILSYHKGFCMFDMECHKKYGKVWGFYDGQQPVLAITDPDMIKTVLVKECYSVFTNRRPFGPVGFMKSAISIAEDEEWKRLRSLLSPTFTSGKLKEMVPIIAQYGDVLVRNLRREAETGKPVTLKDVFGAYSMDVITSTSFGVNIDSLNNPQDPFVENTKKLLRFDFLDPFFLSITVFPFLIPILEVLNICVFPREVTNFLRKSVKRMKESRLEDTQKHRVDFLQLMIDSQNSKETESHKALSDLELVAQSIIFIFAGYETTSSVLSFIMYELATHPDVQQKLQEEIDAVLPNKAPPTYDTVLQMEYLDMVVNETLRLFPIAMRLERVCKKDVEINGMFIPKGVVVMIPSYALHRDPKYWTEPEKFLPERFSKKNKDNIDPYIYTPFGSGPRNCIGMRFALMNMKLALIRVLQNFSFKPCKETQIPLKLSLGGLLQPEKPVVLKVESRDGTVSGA

Consider `COc1cc2ccccc2cc1-n1ccnc1`, for which, in data set [1], the Inhibition is on record as 87%. Further, the IC50 in [2] worked out at 0.0191 µM; in data set [3], 0.081 µM; in [4], 0.019 µM. The Selectivity factor in the data set listed under Homo sapiens is 4.
`COc1cc2ccccc2cc1-c1cccnc1` returned an Inhibition in data set [1] of 30%. In data set [2], this compound came in with an IC50 greater than 0.5 µM.
In the case of `CCOc1ccc2cc(-c3cccnc3)ccc2c1`, the Inhibition result on Cytochrome P450 3A4 and on Cytochrome P450 2D6 was “Not Active” throughout. In addition, the Selectivity factor in the data set listed under Homo sapiens was determined as 451. The IC50 in [3] turned out to be 5.42 µM.
`c1ccc2ncc(-n3ccnc3)cc2c1` came in with an Inhibition in data set [1] of 17%. For the same compound, in the data set listed under Homo sapiens, the Selectivity factor stood at 10. For the same compound, the IC50 in data set [3] amounted to 6.34 µM; in data set [4] it was 0.604 µM.
In turn, `CNC(=O)c1ccc2cc(-c3cccnc3)ccc2c1` yielded an Inhibition in data set [1] of 0%.
On the same count and under the same terms, next, `c1cncc(-c2cnc3ccccc3n2)c1`: 13%; `Cn1cncc1-c1ccc2ccccc2c1`: 28%.
In data set [1], `c1ccc2cc(-c3cnc[nH]3)ccc2c1` gave an Inhibition of 41%. Further, the Selectivity factor in the data set listed under Homo sapiens was found to be 0.7. Moreover, the IC50 against CYP11B1 was determined as 0.207 µM; in [4], 0.296 µM.
For `N#Cc1ccc(C2CCCc3cncn32)cc1` (stereo not drawn) [FADROZOLE], in data set [5], the Inhibition is 5%.
Turning to `N#Cc1ccc2cc(-c3cccnc3)ccc2c1`, the Inhibition in data set [5] is on record as 73%. In addition, the IC50 at Aromatase was greater than 36 µM. Moreover, the Selectivity factor in the data set listed under Homo sapiens came to 238. Besides, the solubility in data set [6] is 160 µM (≈ 36.8 µg/mL).
For `COc1ccc2cc(-n3ccnc3)ccc2c1`, the Inhibition in [1] is 49%. Also, the IC50 in [2] is 0.218 µM; in data set [3], 0.849 µM; in data set [4] it was 0.218 µM. The Selectivity factor in the data set filed under Homo sapiens stood at 4.
With `c1ccc2cc(-n3ccnc3)ccc2c1`, the IC50 was 0.0385 µM in data set [2], 1.32 µM in data set [3] and 0.039 µM in data set [4]. Besides, in data set [6], the solubility was 280 µM (≈ 54.4 µg/mL).
Take `COc1ccc2cc(-c3cccnc3)ccc2c1Br`: the Selectivity factor in the data set listed under Homo sapiens was 136. In addition, in data set [6], the solubility is 39 µM (≈ 12.3 µg/mL). This compound registered an IC50 in data set [3] of 4.48 µM.
Take `COc1ccc2c(Cl)c(-c3cccnc3)ccc2c1Cl`: the Inhibition in [5] stood at 83%. The Selectivity factor in the data set listed under Homo sapiens turned out to be 174. Moreover, in [6], the solubility is 7.2 µM (≈ 2.19 µg/mL). Further, the half-inhibitory concentration (IC50) in data set [3] came to 4.9 µM.
For the compound `COc1ccc2cc(-c3cccnc3)ccc2c1Cl`, the Selectivity factor in the data set listed under Homo sapiens amounted to 192. Further, the solubility in data set [6] is 7.6 µM (≈ 2.05 µg/mL). Moreover, the IC50 in [3] is 2.52 µM.
As to `Brc1ccc2cc(-c3cccnc3)ccc2c1`, the IC50 was greater than 36 µM at Aromatase and 2.94 µM in [3]. Moreover, the Selectivity factor in the data set filed under Homo sapiens is 196. In addition, the solubility in data set [6] is 1.3 µM (≈ 0.369 µg/mL).
Turning to `COc1ccc2cc(-c3ccncc3)ccc2c1`, the Inhibition in data set [1] was 0%.
With `COC(=O)c1ccc2cc(-c3cccnc3)ccc2c1`, the Inhibition in [1] was 74%. Moreover, the Selectivity factor in the data set filed under Homo sapiens worked out at 145. Besides, the solubility in data set [6] is 71 µM (≈ 18.7 µg/mL). The same compound returned an IC50 in data set [4] of 0.072 µM.
Consider `COc1ccc2cc(-c3cccnc3)ccc2c1`, for which the Inhibition in [5] was determined as 72%. The solubility in data set [6] was 79 µM (≈ 18.6 µg/mL).
With `c1cncc(-c2cc3ccccc3c3ccccc23)c1`, the Inhibition in [1] is listed as 27%. This compound also yielded an IC50 in data set [3] of 7.55 µM.
In turn, `CCCOc1ccc2cc(-c3cccnc3)ccc2c1` had an Inhibition in data set [1] of 36%.
The same measure, in the same setting: under `COc1ccc2cc(-c3cccnc3)ccc2c1-c1cccnc1` stands 9%.
For `c1cncc(-c2ccc3ccccc3c2)c1`, the solubility in data set [6] was 200 µM (≈ 41.1 µg/mL).
With `c1ccc(COc2ccc3cc(-c4cccnc4)ccc3c2)cc1`, the Inhibition in data set [1] was found to be 3%.
Turning to `COc1ccc2ccc(-c3cccnc3)c(Cl)c2c1`, the Inhibition in data set [5] was 94%. The values for the IC50 (at Aromatase; in data set [3]) were greater than 36 µM and 2.72 µM, respectively. Further, the Selectivity factor in the data set listed under Homo sapiens is 94. In addition, in data set [6], the solubility was 14 µM (≈ 3.78 µg/mL).
For the compound `Oc1ccc2cc(-c3cccnc3)ccc2c1`, the solubility in data set [6] was 230 µM (≈ 50.9 µg/mL).
As for `c1ccc2cc(-c3cnco3)ccc2c1`, the Inhibition in [1] was 11%. Moreover, in the data set listed under Homo sapiens, the Selectivity factor came to 66. Further, inhibition in data set [4] was half-maximal at 0.012 µM (IC50).
`NC(=O)c1ccc2cc(-c3cccnc3)ccc2c1` had an Inhibition in [1] of 0%.
